Test results published in ChEMBL document CHEMBL1142148, “Antibiotic susceptibility profile of bifidobacteria as affected by oxgall, acid, and hydrogen peroxide stress” (2007).
≈ marks a conversion by molar mass, not a printed value.

How the values were obtained:
[1] = tested on: Bifidobacterium animalis; assay: Antimicrobial activity against Bifidobacterium animalis ATCC 27536; assay type: functional
Outline: (§1)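 Broth microdilution in MRS plus 0.05% L-cysteine-HCl. Mid-log culture adjusted to OD650 0.1, giving about 2.5 × 10^4 to 5.0 × 10^4 CFU/well, then added to twofold serial dilutions of agent. Plates incubated anaerobically at 37°C for 18 h and read at OD650. MIC is the lowest concentration matching the uninoculated blank OD, taken as the median of four repeats.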

[2] = tested on: Bifidobacterium bifidum; assay: Antimicrobial activity against Bifidobacterium bifidum R0071; assay type: functional; outline: as §1
[3] = tested on: Bifidobacterium bifidum; assay: Antimicrobial activity against Bifidobacterium bifidum ATCC 15696; assay type: functional; outline: as §1
[4] = tested on: Bifidobacterium bifidum; assay: Antimicrobial activity against Bifidobacterium bifidum BB12; assay type: functional; outline: as §1
[5] = tested on: Bifidobacterium breve; assay: Antimicrobial activity against Bifidobacterium breve ATCC 15700; assay type: functional; outline: as §1
[6] = Antimicrobial activity against Bifidobacterium infantis ATCC 15697; assay type: functional, Bifidobacterium longum subsp. infantis; details: Bifidobacterium longum; outline: as §1
[7] = tested on: Bifidobacterium longum; assay: Antimicrobial activity against Bifidobacterium longum ATCC 15708; assay type: functional; outline: as §1
[8] = tested on: Bifidobacterium longum; assay: Antimicrobial activity against Bifidobacterium longum R0175; assay type: functional; outline: as §1
[9] = tested on: Bifidobacterium longum; assay: Antimicrobial activity against Bifidobacterium longum P/N 601377; assay type: functional; outline: as §1
[10] = tested on: Bifidobacterium pseudolongum; assay: Antimicrobial activity against Bifidobacterium pseudolongum ATCC 25562; assay type: functional; outline: as §1
[11] = tested on: Bifidobacterium thermophilum; assay: Antimicrobial activity against Bifidobacterium thermophilum ATCC 25866; assay type: functional; outline: as §1
[12] = tested on: Bifidobacterium breve; assay: Antimicrobial activity against Bifidobacterium breve R0070; assay type: functional; outline: as §1
[13] = tested on: Bifidobacterium animalis; assay: Antimicrobial activity against 60 min 1 M HCl-stressed Bifidobacterium animalis ATCC 27536 after 18 hrs; assay type: functional
Outline: (§2)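 Mid-log MRS culture pelleted and resuspended in MRS broth brought to pH 2.0 with 1 M HCl, held anaerobically at 37°C for 60 min, then subcultured in MRS (pH 6.5) for 24 h anaerobically before MIC testing by broth microdilution (as for unstressed cells). Table footnote gives 18 h anaerobic regrowth after the stress. MIC is the median of four repetitions.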

[14] = tested on: Bifidobacterium bifidum; assay: Antimicrobial activity against 60 min 1 M HCl-stressed Bifidobacterium bifidum R0071 after 18 hrs; assay type: functional; outline: as §2
[15] = tested on: Bifidobacterium bifidum; assay: Antimicrobial activity against 60 min 1 M HCl-stressed Bifidobacterium bifidum BB12 after 18 hrs; assay type: functional; outline: as §2
[16] = tested on: Bifidobacterium breve; assay: Antimicrobial activity against 60 min 1 M HCl-stressed Bifidobacterium breve ATCC 15700 after 18 hrs; assay type: functional; outline: as §2
[17] = tested on: Bifidobacterium breve; assay: Antimicrobial activity against 60 min 1 M HCl-stressed Bifidobacterium breve R0070 after 18 hrs; assay type: functional; outline: as §2
[18] = Antimicrobial activity against 60 min 1 M HCl-stressed Bifidobacterium infantis ATCC 15697 after 18 hrs; assay type: functional, Bifidobacterium longum subsp. infantis; details: Bifidobacterium longum; outline: as §2
[19] = tested on: Bifidobacterium longum; assay: Antimicrobial activity against 60 min 1 M HCl-stressed Bifidobacterium longum ATCC 15707 after 18 hrs; assay type: functional; outline: as §2
[20] = tested on: Bifidobacterium longum; assay: Antimicrobial activity against 60 min 1 M HCl-stressed Bifidobacterium longum R0175 after 18 hrs; assay type: functional; outline: as §2
[21] = tested on: Bifidobacterium longum; assay: Antimicrobial activity against 60 min 1 M HCl-stressed Bifidobacterium longum P/N 601377 after 18 hrs; assay type: functional; outline: as §2
[22] = tested on: Bifidobacterium pseudolongum; assay: Antimicrobial activity against 60 min 1 M HCl-stressed Bifidobacterium pseudolongum ATCC 25562 after 18 hrs; assay type: functional; outline: as §2
[23] = tested on: Bifidobacterium thermophilum; assay: Antimicrobial activity against 60 min 1 M HCl-stressed Bifidobacterium thermophilum ATCC 25866 after 18 hrs; assay type: functional; outline: as §2
[24] = tested on: Bifidobacterium animalis; assay: Antimicrobial activity against 90 mins oxgall-stressed Bifidobacterium animalis ATCC 27536 after 18 hrs; assay type: functional
Outline: (§3)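 Cells pelleted from mid-log MRS culture and resuspended in MRS (initial pH 6.5) with 0.3% (wt/vol) oxgall for 90 min anaerobically at 37°C. They were then regrown in MRS pH 6.5 for 24 h (footnote: 18 h) anaerobically and tested for MIC by the same broth microdilution assay. Median of four repetitions.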

[25] = tested on: Bifidobacterium bifidum; assay: Antimicrobial activity against 90 mins oxgall-stressed Bifidobacterium bifidum R0071 after 18 hrs; assay type: functional; outline: as §3
[26] = tested on: Bifidobacterium bifidum; assay: Antimicrobial activity against 90 mins oxgall-stressed Bifidobacterium bifidum ATCC 15696 after 18 hrs; assay type: functional; outline: as §3
[27] = tested on: Bifidobacterium bifidum; assay: Antimicrobial activity against 90 mins oxgall-stressed Bifidobacterium bifidum BB12 after 18 hrs; assay type: functional; outline: as §3
[28] = tested on: Bifidobacterium breve; assay: Antimicrobial activity against 90 mins oxgall-stressed Bifidobacterium breve ATCC 15700 after 18 hrs; assay type: functional; outline: as §3
[29] = tested on: Bifidobacterium breve; assay: Antimicrobial activity against 90 mins oxgall-stressed Bifidobacterium breve R0070 after 18 hrs; assay type: functional; outline: as §3
[30] = Antimicrobial activity against 90 mins oxgall-stressed Bifidobacterium infantis ATCC 15697 after 18 hrs; assay type: functional, Bifidobacterium longum subsp. infantis; details: Bifidobacterium longum; outline: as §3
[31] = tested on: Bifidobacterium longum; assay: Antimicrobial activity against 90 mins oxgall-stressed Bifidobacterium longum ATCC 15707 after 18 hrs; assay type: functional; outline: as §3
[32] = tested on: Bifidobacterium longum; assay: Antimicrobial activity against 90 mins oxgall-stressed Bifidobacterium longum ATCC 15708 after 18 hrs; assay type: functional; outline: as §3
[33] = tested on: Bifidobacterium longum; assay: Antimicrobial activity against Bifidobacterium longum ATCC 15707; assay type: functional; outline: as §1
[34] = tested on: Bifidobacterium longum; assay: Antimicrobial activity against 90 mins oxgall-stressed Bifidobacterium longum R0175 after 18 hrs; assay type: functional; outline: as §3
[35] = tested on: Bifidobacterium longum; assay: Antimicrobial activity against 90 mins oxgall-stressed Bifidobacterium longum P/N 601377 after 18 hrs; assay type: functional; outline: as §3
[36] = tested on: Bifidobacterium pseudolongum; assay: Antimicrobial activity against 90 mins oxgall-stressed Bifidobacterium pseudolongum ATCC 25562 after 18 hrs; assay type: functional; outline: as §3
[37] = tested on: Bifidobacterium thermophilum; assay: Antimicrobial activity against 90 mins oxgall-stressed Bifidobacterium thermophilum ATCC 25866 after 18 hrs; assay type: functional; outline: as §3
[38] = tested on: Bifidobacterium animalis; assay: Antimicrobial activity against 90 mins hydrogen peroxide-stressed Bifidobacterium animalis ATCC 27536 after 18 hrs; assay type: functional
Outline: (§4)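 Stress applied for 90 min at 37°C under anaerobic conditions, using MRS (initial pH 6.5) containing H2O2 at each strain's own inhibitory concentration. The H2O2 level was set beforehand by microplate tolerance testing. Challenged cells were regrown in MRS for 24 h (footnote: 18 h) before MIC testing by broth microdilution. Median of four repetitions.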

[39] = tested on: Bifidobacterium bifidum; assay: Antimicrobial activity against 90 mins hydrogen peroxide-stressed Bifidobacterium bifidum R0071 after 18 hrs; assay type: functional; outline: as §4
[40] = tested on: Bifidobacterium bifidum; assay: Antimicrobial activity against 90 mins hydrogen peroxide-stressed Bifidobacterium bifidum BB12 after 18 hrs; assay type: functional; outline: as §4
[41] = tested on: Bifidobacterium breve; assay: Antimicrobial activity against 90 mins hydrogen peroxide-stressed Bifidobacterium breve ATCC 15700 after 18 hrs; assay type: functional; outline: as §4
[42] = tested on: Bifidobacterium breve; assay: Antimicrobial activity against 90 mins hydrogen peroxide-stressed Bifidobacterium breve R0070 after 18 hrs; assay type: functional; outline: as §4
[43] = tested on: Bifidobacterium longum; assay: Antimicrobial activity against 90 mins hydrogen peroxide-stressed Bifidobacterium longum ATCC 15707 after 18 hrs; assay type: functional; outline: as §4
[44] = tested on: Bifidobacterium longum; assay: Antimicrobial activity against 90 mins hydrogen peroxide-stressed Bifidobacterium longum ATCC 15708 after 18 hrs; assay type: functional; outline: as §4
[45] = tested on: Bifidobacterium longum; assay: Antimicrobial activity against 90 mins hydrogen peroxide-stressed Bifidobacterium longum R0175 after 18 hrs; assay type: functional; outline: as §4
[46] = tested on: Bifidobacterium longum; assay: Antimicrobial activity against 90 mins hydrogen peroxide-stressed Bifidobacterium longum P/N 601377 after 18 hrs; assay type: functional; outline: as §4
[47] = tested on: Bifidobacterium thermophilum; assay: Antimicrobial activity against 90 mins hydrogen peroxide-stressed Bifidobacterium thermophilum ATCC 25866 after 18 hrs; assay type: functional; outline: as §4

## O=C(N[C@H](CO)[C@H](O)c1ccc([N+](=O)[O-])cc1)C(Cl)Cl [CHLORAMPHENICOL]
[1]
  MIC: 7.8 µg/mL (≈ 24.1 µM)
[2]
  MIC: 1.9 µg/mL (≈ 5.88 µM)
[3]
  MIC: 1.9 µg/mL (≈ 5.88 µM)
[4]
  MIC: 1.9 µg/mL (≈ 5.88 µM)
[5]
  MIC: 7.8 µg/mL (≈ 24.1 µM)
[6]
  MIC: 62.5 µg/mL (≈ 193 µM)
[7]
  MIC: 31.2 µg/mL (≈ 96.6 µM)
[8]
  MIC: 7.8 µg/mL (≈ 24.1 µM)
[9]
  MIC: 3.9 µg/mL (≈ 12.1 µM)
[10]
  MIC: 7.8 µg/mL (≈ 24.1 µM)
[11]
  MIC: 7.8 µg/mL (≈ 24.1 µM)
[12]
  MIC: 7.8 µg/mL (≈ 24.1 µM)
[13]
  MIC: 1.9 µg/mL (≈ 5.88 µM)
[14]
  MIC: 7.8 µg/mL (≈ 24.1 µM)
[15]
  MIC: 1.9 µg/mL (≈ 5.88 µM)
[16]
  MIC: 62.5 µg/mL (≈ 193 µM)
[17]
  MIC: 3.9 µg/mL (≈ 12.1 µM)
[18]
  MIC: 0.98 µg/mL (≈ 3.03 µM)
[19]
  MIC: 7.8 µg/mL (≈ 24.1 µM)
[20]
  MIC: 3.9 µg/mL (≈ 12.1 µM)
[21]
  MIC: 1.9 µg/mL (≈ 5.88 µM)
[22]
  MIC: 3.9 µg/mL (≈ 12.1 µM)
[23]
  MIC: 3.9 µg/mL (≈ 12.1 µM)
[24]
  MIC: 1.9 µg/mL (≈ 5.88 µM)
[25]
  MIC: 3.9 µg/mL (≈ 12.1 µM)
[26]
  MIC: 3.9 µg/mL (≈ 12.1 µM)
[27]
  MIC: 1.9 µg/mL (≈ 5.88 µM)
[28]
  MIC: 3.9 µg/mL (≈ 12.1 µM)
[29]
  MIC: 3.9 µg/mL (≈ 12.1 µM)
[30]
  MIC: 0.98 µg/mL (≈ 3.03 µM)
[31]
  MIC: 1.9 µg/mL (≈ 5.88 µM)
[32]
  MIC: 0.98 µg/mL (≈ 3.03 µM)
[33]
  MIC: 15.6 µg/mL (≈ 48.3 µM)
[34]
  MIC: 1.9 µg/mL (≈ 5.88 µM)
[35]
  MIC: 1.9 µg/mL (≈ 5.88 µM)
[36]
  MIC: 0.98 µg/mL (≈ 3.03 µM)
[37]
  MIC: 3.9 µg/mL (≈ 12.1 µM)
[38]
  MIC: 3.9 µg/mL (≈ 12.1 µM)
[39]
  MIC: 1.9 µg/mL (≈ 5.88 µM)
[40]
  MIC: 1.9 µg/mL (≈ 5.88 µM)
[41]
  MIC: 1.9 µg/mL (≈ 5.88 µM)
[42]
  MIC: 1.9 µg/mL (≈ 5.88 µM)
[43]
  MIC: 1.9 µg/mL (≈ 5.88 µM)
[44]
  MIC: 3.9 µg/mL (≈ 12.1 µM)
[45]
  MIC: 1.9 µg/mL (≈ 5.88 µM)
[46]
  MIC: 1.9 µg/mL (≈ 5.88 µM)
[47]
  MIC: 1.9 µg/mL (≈ 5.88 µM)
